Calls of active or inactive are those of the source. How the calls were made is not given here.
Assay: HDL-directed efflux in C384S receptor cells – cell-based, ldlA CHO, [3H]cholesterol, dry powder, mechanism study for SR-BI HDL uptake inhibitor project, dose response (AID 602138)
Settings: ldlA CHO cells mSR-BI C384S, [3H]cholesterol efflux to HDL; at 25 µM (top of the series)
Summary of the method: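 Test system: ldlA CHO cells carrying mutant Cys384S SR-BI, [3H]cholesterol-prelabelled | Medium: HEPES-buffered pH 7.4 assay medium with 0.5% fatty acid-free BSA | Probe or stimulus: HDL as cholesterol acceptor, 100 µg/mL final | Times: 1 h compound pre-exposure at 37 °C, 2 h efflux | Detection: Liquid scintillation counting of medium and Triton cell lysate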

COCC(=O)N1CCc2cc(-c3csc(NC(=O)c4cc(OC)cc(OC)c4)n3)ccc21
efflux, lower = inhibition: 6.26% (active)

C[C@H](C(=O)NC1CCCC1)N(C(=O)Cn1nnc(-c2ccc3c(c2)OCO3)n1)C1CCCCC1
efflux, lower = inhibition: 5.73% (active)

Source: PubChem BioAssay AID602138 (Broad Institute, 2011)
